CSC inhib = cancer stem cell viability inhibitors, primary screen, luminescence | cancer stem cell-like cells viability | AID 2717, 2010 | actives 1.1% (n = 300,000) | inhibition, % at 7.5 µM; in the data active = inhibition above about 75%; inconclusive = no clear call, values can overlap the other calls; tested in HMLE shEcad cells
NALP3 yeast inh = NALP3 inflammasome inhibitors in reconstituted yeast, primary screen, luminescence, uHTS; Yeast reconstituted NLRP3/ASC/caspase-1, beta-gal luminescence, 24 h; inhibition, % at 10 µM; actives 0.39% (n = 330,000);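 active = inhibition of 50% or more; inactive = inhibition below 50%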
Calb FLC = C. albicans growth inhibition with fluconazole, primary screen, CaCi-2 strain, Alamar Blue fluorescence. C. albicans CaCi-2 (fluconazole-resistant clinical isolate) + fluconazole, 48 h. growth inhibition, % (test concentration not listed). actives 0.57% (n = 300,000). AID 1979, 2009;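 active = growth inhibition above about 58% in most replicates, limit read from the data, passing the limit was not always enough; inconclusive = exactly half the replicates above a set limit; inactive = most replicates below a set limit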;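 also: all wells also contain fluconazole at 8 µg/ml as a sub-toxic cotreatment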
Beta apoptosis = inhibitors of cytokine-induced beta cell apoptosis, primary screen, luminescence. INS-1E cytokine-induced death, ATP luminescence, 48 h; percent of positive-control rescue, neutral wells zero. protection from apoptosis, % (test concentration not listed). actives 0.8% (n = 300,000);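 active = Every replicate reaches about 75%, or at least half do and their mean reaches it too, limit read from the data; inconclusive = At least half of replicates reach the limit but their mean does not; inactive = Under half of replicates reach the limit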;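 also: higher means more ATP so stronger rescue from cytokine killing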
Mdm2 MdmX PPI = inhibitors of human Mdm2-MdmX association, primary screen, cell-based, luminescence, split luciferase, SaOS-2, uHTS; SaOS-2 split-luciferase Mdm2/MdmX complementation; inhibition, % at 8 µM; actives 3% (n = 330,000); Protein Mdm4 (Homo sapiens) + E3 ubiquitin-protein ligase Mdm2 (Homo sapiens), …;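 active = inhibition of at least 50% at 8 µM in the primary screen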
Target sequence (O15151 whole entry, looked up): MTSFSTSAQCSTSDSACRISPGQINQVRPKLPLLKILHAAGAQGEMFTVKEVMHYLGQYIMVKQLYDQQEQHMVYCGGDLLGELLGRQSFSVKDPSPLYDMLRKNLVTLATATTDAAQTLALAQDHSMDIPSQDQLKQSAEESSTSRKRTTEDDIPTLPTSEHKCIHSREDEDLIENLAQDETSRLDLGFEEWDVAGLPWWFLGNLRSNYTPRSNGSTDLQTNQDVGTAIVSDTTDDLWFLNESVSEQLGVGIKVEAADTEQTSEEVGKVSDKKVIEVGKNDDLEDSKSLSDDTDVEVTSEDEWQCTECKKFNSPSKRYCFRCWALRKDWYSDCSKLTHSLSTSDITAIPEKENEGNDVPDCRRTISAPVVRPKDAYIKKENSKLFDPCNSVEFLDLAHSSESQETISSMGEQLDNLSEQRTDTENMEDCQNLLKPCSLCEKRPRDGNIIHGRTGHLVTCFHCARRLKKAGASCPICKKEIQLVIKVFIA
Target sequence (Q00987 whole entry, looked up): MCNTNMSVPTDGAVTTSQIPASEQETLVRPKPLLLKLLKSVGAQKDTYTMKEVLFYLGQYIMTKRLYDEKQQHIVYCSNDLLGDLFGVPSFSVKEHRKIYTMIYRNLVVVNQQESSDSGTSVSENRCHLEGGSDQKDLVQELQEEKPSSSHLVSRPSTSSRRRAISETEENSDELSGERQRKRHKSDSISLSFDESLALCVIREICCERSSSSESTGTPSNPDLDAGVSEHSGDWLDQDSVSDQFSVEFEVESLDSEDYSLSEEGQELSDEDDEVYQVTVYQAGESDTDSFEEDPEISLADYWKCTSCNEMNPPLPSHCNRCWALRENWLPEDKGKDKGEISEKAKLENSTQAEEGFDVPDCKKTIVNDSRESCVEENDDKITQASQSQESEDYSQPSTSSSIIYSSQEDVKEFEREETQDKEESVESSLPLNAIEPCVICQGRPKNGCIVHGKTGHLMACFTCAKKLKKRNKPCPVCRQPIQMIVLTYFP
T cruzi inh = inhibitors of intracellular T. cruzi growth, primary screen, luminescence, NIH3T3 host cells | T. cruzi beta-gal in NIH3T3, 90 h | inhibition, % (no concentration beside the values) | actives 1.4% (n = 300,000) | AID 1885, 2009;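 active = mean inhibition across valid replicates above about 55%, limit read from the data; inconclusive = mean below that limit but half or more replicates reach it; inactive = mean below it, under half of replicates reach it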;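 also: signal also drops with host cell toxicity which is not excluded here; higher percent means less beta-gal luminescence so fewer parasites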
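System: NIH/3T3 fibroblasts plus reporter T. cruzi. Medium: DMEM plus 2% FBS. Probe or stimulus: 5000 reporter trypomastigotes per well. Compound: single 50 nL compound addition per well in DMSO. Incubation: co-culture of at least 90 h after 3 h attachment. Detection: GalScreen β-gal luminescence, detergent lysis, 60 min. Evaluation: parasite load inhibition, %.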
Mdm2 MdmX conf = Mdm2-MdmX complex disruptors, retested hits, confirmation, luminescence, single concentration; actives 55% (n = 10,000); AID 489028, 2010; inhibition, % at 8 µM; shares compounds with Mdm2 MdmX PPI; Mdm2-MdmX binding, luminescent assay; in the data active = inhibition above about 40%
Full FLuc ctr = full-length luciferase signal inhibition, confirmation, counter-screen for Mdm2/MdmX interaction inhibitor project, cell-based, single concentration, SaOS-2; shares compounds with Mdm2 MdmX PPI; SaOS-2 full-length luciferase counterscreen, luminescence; inhibition, % at 8 µM; actives 77% (n = 6,200); AID 504607, 2011;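 active = mean inhibition at 8 µM reaching about 37%, which flags the compound as non-specific, limit read from the data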;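 also: p53-null SaOS-2 cells with luciferase driven by a doxycycline-inducible promoter; compound on cells about two nights before reading with doxycycline added after day one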
A number is an active result; – = inactive; ? = inconclusive; · = no result shown. Compounds with a hit are over-represented: about 5.3% of the library has one in this group of screens.

SMILES	CSC inhib	NALP3 yeast inh	Calb FLC	Beta apoptosis	Mdm2 MdmX PPI	T cruzi inh	Mdm2 MdmX conf	Full FLuc ctr
COc1ccc(-c2nn(C)c(=O)c3ccccc23)cc1NC(=O)Cn1nc(C)c2ccccc2c1=O	–	–	–	–	57.4	73.6	–	·
CC1(C)C2CCC1(C)C(OCCNCCOC(=O)Nc1ccccc1)C2 (centres undefined)	–	–	–	–	–	–	·	·
COC(=O)C1=C(C)NC(C)=C(C(=O)O[C@@H]2CCCN(Cc3ccccc3)C2)[C@@H]1c1cccc([N+](=O)[O-])c1	–	–	·	–	54	–	–	·
COc1ccc2[nH]c(=O)c(CN(Cc3cccs3)S(=O)(=O)c3cccc4nsnc34)cc2c1	·	–	–	·	75.1	–	76.4	44.8
O=C(CN1C(=O)c2ccccc2C1=O)Nc1ccccc1	–	–	–	–	–	–	·	·
CC(C)C12CN3CC(C(C)C)(CN(C1)C3(C)C)C2=O	–	–	–	–	–	–	·	·
Cc1nn2c(NCCN3CCOCC3)c3c(nc2c1-c1ccccc1)CCCC3	–	–	–	–	–	–	·	·
O=C(NCC(c1ccco1)N1CCc2ccccc2C1)c1ccc(Cl)c([N+](=O)[O-])c1 (centres undefined)	–	–	–	–	–	–	·	·
Cc1ncc(CO)c2c1Oc1nc(-c3ccccc3)nc(SCC(=O)Nc3cccc(O)c3)c1C2	–	–	–	–	51	–	–	·
COc1ccc2oc(=Nc3ccccc3)c(-c3nc4ccccc4[nH]3)cc2c1	–	–	–	–	87.7	–	–	·
Fc1ccc(-c2cn3ccccc3n2)cc1	–	–	–	–	–	–	·	·
Cc1cc(C(F)(F)F)c(C#N)c(SCC(=O)Nc2nc3ccccc3s2)n1	–	–	–	–	66	–	82	142
COc1ccc(-c2cc(C(F)(F)F)n3ncc(C(=O)NCC4CCCO4)c3n2)cc1OC (centres undefined)	–	–	–	–	57.1	–	–	·
Cc1ccc(C(C)C)c(OCc2ccc(C(=O)N/N=C/c3ccc(O)c(O)c3)cc2)c1	108.6	–	–	–	53.4	–	–	·
COCCCNC(=O)c1c(N)n(/N=C/c2cccnc2)c2nc3ccccc3nc12	–	–	–	·	–	–	·	·
COc1ccc(CCCC(=O)NCc2ccccc2)cc1C	–	–	–	–	53	–	48	71
COc1cc(-c2nc(-c3ccc4c(c3)-c3ccccc3S4(=O)=O)c(-c3ccccc3)[nH]2)cc(OC)c1O	–	–	–	–	77	–	67	79
COc1cc(NC(=O)COC(=O)c2cc(S(=O)(=O)N3CCCCC3)ccc2Cl)c(C)cc1[N+](=O)[O-]	–	–	–	–	–	–	·	·
CCc1ccc(Oc2coc3cc(OCC(=O)Nc4cc(C)ccc4C)ccc3c2=O)cc1	–	–	–	–	52	–	–	·
O=c1/c(=C/c2ccc(O)cc2)sc2nc3cc(Br)cnc3n12	–	–	–	–	58	–	–	40
O=C(c1ccc(S(=O)(=O)Cc2ccccc2Cl)c([N+](=O)[O-])c1)N1CCN(c2ccccn2)CC1	–	–	–	–	75	–	64	39
CC(=O)Nc1ccc(-c2csc(Nc3ccc(Cl)cn3)n2)cc1	–	–	–	–	–	–	·	·
Cc1cc(NCCCN2CCOCC2)n2ncc(-c3ccc(Cl)cc3)c2n1	–	–	–	–	65	–	62	69
COc1ccccc1NC1=C(N2CCCCC2)C(=O)c2ccccc2C1=O	144.5	–	92.7	101.8	73.6	62.2	46.1	–
Cc1cc(/C=N/n2c(COc3ccccc3C)nc3ccccc3c2=O)c(O)c([N+](=O)[O-])c1	–	–	91	79	56	67	64	46
SMILES	CSC inhib	NALP3 yeast inh	Calb FLC	Beta apoptosis	Mdm2 MdmX PPI	T cruzi inh	Mdm2 MdmX conf	Full FLuc ctr
COc1ccccc1CNC(=O)COC(=O)c1ccccc1-c1ccccc1	–	–	–	·	–	–	·	·
COc1ccc(N2CCN(C(=O)c3ccc(CS(=O)Cc4ccc(C)cc4)o3)CC2)cc1 (centres undefined)	–	–	–	–	–	–	·	·
COc1ccc(Cl)cc1NC(=O)CCN1CCN(c2ccccc2C)CC1	–	–	–	–	–	–	·	·
Cc1ccccc1S(=O)(=O)Cc1ccc(C(=O)N2CC(C)CC(C)C2)o1 (centres undefined)	–	–	–	–	–	–	·	·
O=[N+]([O-])c1ccc(Cl)c(-c2ccc(/C=N/n3cnnc3)o2)c1	–	–	–	–	–	–	·	·
Cc1cnc(C(=O)OCC(=O)Nc2cccc(C)c2C)cn1	–	–	·	–	–	·	·	·
CCOc1ccc(C(=O)NC(=S)Nc2ccccn2)cc1[N+](=O)[O-]	–	–	–	–	87.9	·	–	·
COCCn1c(C)cc(C(=O)CSc2nnc3ccccn23)c1C	–	–	–	–	54	–	62	113
O=C(Nc1ccc(N2CCOCC2)cc1)c1cnccn1	–	–	–	·	53.8	–	–	·
COc1cc(NC(=O)C2CCCN(S(=O)(=O)c3cccc4nsnc34)C2)cc(OC)c1 (centres undefined)	–	–	–	–	–	–	·	·
CCOC(=O)CSc1nc2c(sc(=S)n2-c2ccccc2OC)c(=O)n1-c1ccccc1OC	–	–	–	–	–	–	·	·
CC(C)C(c1nnnn1C1CCCC1)N(C)C1CCCCC1 (centres undefined)	–	–	–	–	–	–	·	·
Cc1ccc(-c2csc3ncnc(Sc4nnc(CN5CCCCCC5=O)o4)c23)cc1	81.0	–	?	–	83.4	–	100.2	–
COc1cc(CN2CCN(CCCc3ccccc3)CC2CCO)cc(OC)c1 (centres undefined)	–	–	–	–	–	–	·	·
CC(=O)N1N=C(c2cccc(Cl)c2)OC1c1cccc([N+](=O)[O-])c1 (centres undefined)	–	–	–	–	65	–	–	·
O=C1N/C(=N\N=C\c2ccc3ncccc3c2)SC1Cc1ccc(SC(F)F)cc1 (centres undefined)	–	–	–	–	–	–	·	·
CN(C)CCNC(=O)COc1ccc(C23CC4CC(CC(C4)C2)C3)cc1	82	–	–	–	66	68	–	·
CC1CCN(c2ccccc2NC(=O)c2ccc([N+](=O)[O-])o2)CC1	·	–	–	–	–	–	·	·

Screening data from PubChem BioAssay.
